Compound activity deposited in PubChem by Broad Institute.
FGF22 binding: binders of recombinant human FGF22 by thermal shift; activity (Tm shift, normalised), % at 9.99 µM; Q9HCT0; 1.5% of 340,000 active; AID 651658; SYPRO orange fluorescence; percent of sucrose octasulfate shift, DMSO zero;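 active = mean Tm shift, scaled 0 neutral to 100 positive control, at about 1.3% or above, every replicate too, limit read from the data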
Target sequence (Q9HCT0 whole entry, looked up): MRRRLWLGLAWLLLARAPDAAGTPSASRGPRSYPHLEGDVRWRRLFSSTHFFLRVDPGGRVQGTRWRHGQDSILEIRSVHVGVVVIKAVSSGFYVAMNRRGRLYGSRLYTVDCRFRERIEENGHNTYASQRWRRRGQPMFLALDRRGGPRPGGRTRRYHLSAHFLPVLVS
SIRT5 inh: blocks human SIRT5 desuccinylation of peptide; Q9NXA8; Purified SirT5, succinyl-peptide AMC, trypsin-coupled fluorescence; inhibition, % at 15 µM; 1.1% of 330,000 active; in the data active = inhibition above about 15%
Target sequence (Q9NXA8 whole entry, looked up): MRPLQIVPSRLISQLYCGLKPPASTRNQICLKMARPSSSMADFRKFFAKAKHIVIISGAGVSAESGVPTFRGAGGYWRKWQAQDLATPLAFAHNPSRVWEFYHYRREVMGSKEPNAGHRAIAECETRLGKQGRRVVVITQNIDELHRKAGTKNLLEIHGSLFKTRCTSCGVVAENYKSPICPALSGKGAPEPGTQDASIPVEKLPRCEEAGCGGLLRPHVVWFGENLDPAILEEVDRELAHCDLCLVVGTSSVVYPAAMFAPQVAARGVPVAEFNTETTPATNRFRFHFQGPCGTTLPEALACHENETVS
E-sel inducer: induces E-selectin expression in human endothelial cells | P16581 | HUVEC E-selectin immunofluorescence imaging; normalized: neutral wells 0, TNF-alpha wells 100 | activation, % at 7.58 µM | 0.37% of 260,000 active | AID 686992;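 active = mean E-selectin-positive cell signal at least 10% of the positive control, reached in at least 60% of replicates, without over 20% cell loss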
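Read-out: % PE-positive cells | Test system: HUVEC | Doses: One compound dose added by pin transfer | Buffer or medium: EGM-2 over gelatin coat | Signal: Immunofluorescence imaging | Benchmarks: TNF-alpha, DMSO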
Statin myotox sup: protects C2C12 myotubes from simvastatin toxicity. rescue of ATP level, % at 7.49 µM. ATP luminescence, 48 h; scaled: DMSO 0, geranylgeraniol control 100. AID 602340. 0.78% of 330,000 active;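 active = mean ATP rescue above about 67%, or every replicate alone reaching that limit, limit read from the data, passing the limit was not always enough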;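 note: myotubes were challenged with 10 µM simvastatin during compound exposure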
FN deposition inh: fibronectin deposition inhibition | 0.086% of 350,000 active | AH1F fibroblasts, Alexa488-fibronectin deposition fluorescence, overnight | inhibition, % at 12.6 µM;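 active = mean inhibition across replicates of 30% or more, regardless of how many single replicates reach that level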
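Material – AH1F fibroblast monolayer, labelled fibronectin deposition · Reagent – labelled fibronectin 24 nM · Timing – 1 h adhesion, overnight exposure · Measured by – fluorescence at 485 nm excitation, 525 nm emission · Read-out – inhibition of fibronectin deposition signal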
Ecoli rRNA inh: inhibits bacterial ribosomal RNA function over humanized ribosomes; E. coli WT GFP vs humanized-ribosome RFP mutants, fluorescence, 24 h; hits give low values; DMSO median 0, no signal -100; GFP signal change (wild-type ribosome), % (no concentration beside the values); 1.6% of 350,000 active; AID 720706;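 active = significant combined selectivity score with lowered wild-type GFP, culture density cut under 30%, mutant RFP and density less affected; inactive = any of these conditions unmet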
Each line names hits and unclear results; the compound was inactive in the other large screens. Hits are enriched below; roughly 4% of the tested compounds scored in any of these assays.

CC1CCN(c2ccc3nnc(CCC(=O)Nc4cccc(F)c4)n3n2)CC1	Ecoli rRNA inh -30
CC(C)CC(N)c1csc(Nc2cnccn2)n1 (centres undefined)	FGF22 binding 44 (no result: SIRT5 inh)
C=CCc1cc(Cl)ccc1OCCCNCCO	FGF22 binding 44.5 (no result: E-sel inducer, Statin myotox sup)
COc1ccc2c3c([nH]c2c1)[C@@H](CO)N(S(=O)(=O)c1cn(C)cn1)CC31CN(CC2CCOCC2)C1	none (no result: FGF22 binding, SIRT5 inh, Statin myotox sup, FN deposition inh)
C[C@H](CO)N1C[C@H](C)[C@@H](CN(C)C(=O)NC2CCCCC2)Oc2ccc(NC(=O)Cn3cnnn3)cc2CC1=O	none
COC(=O)[C@]1(CO)N=C(c2ccc(OCCCO)cc2)O[C@@H]1c1ccccc1CN=[N+]=[N-]	none (no result: E-sel inducer, Statin myotox sup, FN deposition inh, Ecoli rRNA inh)
CSc1ccc(/C=C/c2ccc3cccc(O)c3n2)cc1	Ecoli rRNA inh -30 (no result: E-sel inducer, Statin myotox sup)
C[C@H](CO)N1C[C@H](C)[C@H](CN(C)C)Oc2c(NC(=O)Nc3cccc4ccccc34)cccc2C1=O	none (no result: E-sel inducer, Statin myotox sup, FN deposition inh)
Cc1ccc(Cc2c(-c3ccc(F)cc3)nc3ccc(Cl)cn23)cc1	none
COc1ccc([C@@H]2C/C=C\C[C@@H](c3ccc4c(c3)OCO4)NC(=O)[C@H](c3ccccc3)CC(=O)N2)c(OC)c1	none (no result: FGF22 binding, SIRT5 inh, E-sel inducer, Statin myotox sup)
O=C(C[C@H]1CC[C@H]2[C@@H](COC[C@H](O)CN2C(=O)Nc2cc(Cl)cc(Cl)c2)O1)NCC1CCCCC1	none
COc1ccc(C2N(c3ccccc3)C(=O)C2(F)F)cc1OC (centres undefined)	Ecoli rRNA inh -23
C[C@H](CO)N1C[C@H](C)[C@@H](CN(C)C(=O)C2CCOCC2)Oc2ncc(-c3ccccc3)cc2C1=O	SIRT5 inh 21 (no result: FN deposition inh)
COC(=O)[C@@]12C[C@@H](CC(=O)NCCCN3CCCC3=O)C(=O)N(Cc3ccccc3)C1=CCC(C)(C)C2	none (no result: Statin myotox sup)
C[C@@H]1CN([C@@H](C)CO)C(=O)c2cc(C#CCN(C)C)cnc2O[C@H]1CN(C)Cc1ccc(-c2ccccc2)cc1	none (no result: FN deposition inh)
C[C@@H]1CN([C@H](C)CO)C(=O)c2ccccc2-c2ccccc2CO[C@@H]1CN(C)C(=O)Nc1ccc(-c2ccccc2)cc1	none (no result: FGF22 binding, Statin myotox sup)
Cc1noc(C)c1NC(=O)Nc1ccc2c(c1)C(=O)N([C@@H](C)CO)C[C@@H](C)[C@@H](CN(C)Cc1ccccc1)O2	none (no result: FN deposition inh)
CO[C@@H]1CN(C)C(=O)c2ccc(NS(=O)(=O)c3ccccc3C)cc2OC[C@@H](C)N(S(C)(=O)=O)C[C@H]1C	none
COc1ccc(-c2nc3cc(C)ccn3c2NCC2CCCO2)cc1OC (centres undefined)	none (no result: FGF22 binding, SIRT5 inh, E-sel inducer, Ecoli rRNA inh)
O=C1CCCCC1C(O)(C(=O)c1ccccc1)c1ccccc1 (centres undefined)	FGF22 binding 43 (no result: SIRT5 inh)
N#Cc1c(N)nc2c(c1N)CC(=O)N2c1ccc(Cl)cc1	Ecoli rRNA inh -31 (no result: E-sel inducer, FN deposition inh)
COc1ccc(NC(=O)N(C)C[C@@H]2Oc3ccc(NC(=O)CCC(F)(F)F)cc3CC(=O)N([C@H](C)CO)C[C@@H]2C)cc1	none
N=C1/C(=C/c2ccc(-c3cccc(C(=O)O)c3)o2)C(=O)N=C2SC(CC(=O)N3CCOCC3)=NN12	SIRT5 inh 22
COc1ccccc1S(=O)(=O)Nc1ccc2c(c1)OC[C@@H](C)NC[C@H](C)[C@H](OC)CN(C)C2=O	none
CCOC(=O)/C(C#N)=C/c1cc2ccccc2nc1N1CCCCC1	SIRT5 inh 112 (no result: Statin myotox sup)
O=C(CCCCCNC(=O)c1ccccc1Br)N=Nc1c(O)[nH]c2ccccc12	E-sel inducer 88 (no result: SIRT5 inh)
CC(OC(=O)c1ccc(NC(=O)CC#N)cc1)C(=O)Nc1ccc2c(c1)OCCO2 (centres undefined)	none (no result: Statin myotox sup)
CCOc1cc(C(=O)N(C)Cc2cc3ccccc3[nH]c2=O)cc(OCC)c1OCC	Statin myotox sup 98 (no result: FGF22 binding, SIRT5 inh, E-sel inducer, FN deposition inh, Ecoli rRNA inh)
CCCCCCn1c(=O)n2n(c1=O)[C@@H]1CN(S(=O)(=O)c3ccc(C)cc3)C[C@]1(O)[C@@H](OC(=O)NCc1ccccc1)C2	SIRT5 inh 20.3
CCN1C[C@@H]2[C@@H]3C(=O)N(Cc4ccccc4)C(=O)[C@@H]3[C@](Cc3ccccc3)(C1=O)N2C(=O)c1ccc(C)cc1	SIRT5 inh 16.8
Cc1cc(-c2nnc(SCC(=O)c3ccc(Cl)cc3)o2)no1	FGF22 binding 44 (no result: E-sel inducer, Statin myotox sup)
Cc1ccc(N2C(=O)[C@@H]3C(c4cccnc4)=NO[C@@H]3C2=O)c(C)c1	E-sel inducer 31 (no result: SIRT5 inh)
COc1ccc(CNC(=O)c2cc3c(c(-c4cccc(-c5cccc(C#N)c5)c4)n2)[C@@H](CCO)N([S@](=O)C(C)(C)C)C3)cc1	none
COc1ccc2nc(NC(=O)C34CC5CC(CC(NC(C)=O)(C5)C3)C4)sc2c1	Ecoli rRNA inh -27
Cc1cccc(-c2cc3nc(C)cc(NCCCn4ccnc4)n3n2)c1	none (no result: FGF22 binding, SIRT5 inh, E-sel inducer, Ecoli rRNA inh)
Cc1ccc(NS(=O)(=O)c2cc(C(=O)N(C)C)ccc2C)cc1C	FGF22 binding 43.0 (no result: E-sel inducer, Statin myotox sup)
O=C(C[C@H]1C[C@@H]2c3cc(NC(=O)C4CCOCC4)ccc3O[C@@H]2[C@@H](CO)O1)NCC1CC1	none (no result: FGF22 binding)
CO[C@H]1CN(C)C(=O)c2cc(C#N)ccc2OC[C@H]2O[C@@H](CC[C@H]2OC)CCN(C)C(=O)[C@H]1C	none
Cc1ccccc1OCC(=O)NCCNC(=O)c1ccccn1	SIRT5 inh 30
C/C(=N\Nc1ccc(C(=O)O)cc1)c1ccc(Cl)s1	SIRT5 inh 23.4
C[C@@H]1CN([C@H](C)CO)C(=O)Cc2cc(NC(=O)Nc3ccc(C(F)(F)F)cc3)ccc2O[C@H]1CN(C)C(=O)Nc1cccc2ccccc12	none (no result: FN deposition inh)
COc1ccc(CCNc2nc(-c3ccncc3)cs2)cc1OC	Ecoli rRNA inh -27.3
O=C(CN1CCN(Cc2ccc(Cl)cc2)CC1)N/N=C/C=C/c1ccccc1[N+](=O)[O-]	Ecoli rRNA inh -42 (no result: Statin myotox sup)
O=C(Nc1cccc2ccccc12)C12CC3CC(C1)CC(n1cnc([N+](=O)[O-])n1)(C3)C2	Statin myotox sup 69 (no result: FGF22 binding, SIRT5 inh, E-sel inducer, FN deposition inh, Ecoli rRNA inh)
C[C@@H]1CCCCO[C@H](CN(C)C(=O)CCCN(C)C)[C@@H](C)CN([C@@H](C)CO)C(=O)c2cc(N(C)C)ccc2O1	SIRT5 inh 16 (no result: FN deposition inh)
C[C@H]1CN([C@@H](C)CO)C(=O)Cc2cc(NC(=O)Nc3cccc4ccccc34)ccc2O[C@H]1CN(C)C(=O)Nc1ccc(C(F)(F)F)cc1	none (no result: FN deposition inh)
Cc1cnc(C(=O)NCc2ccc(Cl)cc2Cl)cn1	FGF22 binding 43 (no result: E-sel inducer, Statin myotox sup, FN deposition inh)
CCOC(=O)c1c(NC(C)=O)sc(C(=O)NC2CCCC2)c1C	none
Cn1c(CNS(=O)(=O)c2ccc(Cl)cc2)cc(=O)n(C)c1=O	E-sel inducer 97
C[C@H]1CN([C@@H](C)CO)C(=O)c2cc(-c3cccc(F)c3)cnc2O[C@H]1CN(C)C	none
Cc1noc(C)c1NC(=O)N(C)C[C@H]1Oc2c(NS(=O)(=O)c3cccs3)cccc2C(=O)N([C@@H](C)CO)C[C@H]1C	none
COc1ccc(NC(=O)Nc2ccc3c(c2)C(=O)N([C@@H](C)CO)C[C@@H](C)[C@H](CN(C)C(=O)Nc2ccc(C(F)(F)F)cc2)OCCCC[C@@H](C)O3)cc1	FGF22 binding 1.2, SIRT5 inh 18.1 (no result: Statin myotox sup, FN deposition inh)
C[C@@H]1CN([C@H](C)CO)C(=O)c2cccc(NC(=O)CCCCCC(=O)Nc3ccccc3N)c2O[C@H]1CN(C)Cc1ccc2c(c1)OCO2	E-sel inducer inconclusive (no result: Statin myotox sup, FN deposition inh)
COc1cc(/C=C2\SC(=S)N(NC(=O)c3ccc(O)c(OC)c3)C2=O)ccc1O	Statin myotox sup 102.4 (no result: E-sel inducer)
CCOC(=O)N1CCN(S(=O)(=O)c2c(C)nc3scc(C)n3c2=O)CC1	SIRT5 inh 31
